Source: ChEMBL document CHEMBL3745626, “Synthesis of β-boswellic acid derivatives as cytotoxic and apoptotic agents” (Bioorg Med Chem Lett, 2016)
pIC50: −log10 of the molar value.

How the values were obtained:
[1] = Anticancer activity against human HCT116 cells assessed as growth inhibition after 24 hrs by sulforhodamine B assay; assay type: functional, cell-based; conditions: HCT-116, 24 h
Procedure, shortened: (§1)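 SRB assay on human cancer cell lines over a range of concentrations; inhibitory values calculated from concentration–response data, mean ± SD of three experiments.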

T47D = assay: Anticancer activity against human T47D cells assessed as growth inhibition after 24 hrs by sulforhodamine B assay; assay type: functional, cell-based; procedure, shortened: as §1
A549 [2] = assay: Anticancer activity against human A549 cells assessed as growth inhibition at 100 uM after 24 hrs by sulforhodamine B assay; assay type: functional; conditions: A549, 24 h
[3] = Anticancer activity against human PC3 cells assessed as growth inhibition at 100 uM after 24 hrs by sulforhodamine B assay; assay type: functional; conditions: PC-3, 24 h
[4] = Anticancer activity against human HCT116 cells assessed as growth inhibition at 100 uM after 24 hrs by sulforhodamine B assay; assay type: functional; conditions: HCT-116, 24 h
[5] = Anticancer activity against human HT1080 cells assessed as growth inhibition at 100 uM after 24 hrs by sulforhodamine B assay; assay type: functional; conditions: HT-1080, 24 h
A549 [6] = assay: Anticancer activity against human A549 cells assessed as growth inhibition after 24 hrs by sulforhodamine B assay; assay type: functional, cell-based; conditions: A549, 24 h; procedure, shortened: as §1
[7] = Anticancer activity against human PC3 cells assessed as growth inhibition after 24 hrs by sulforhodamine B assay; assay type: functional, cell-based; conditions: PC-3, 24 h; procedure, shortened: as §1
[8] = Cytotoxicity against human FR2 cells assessed as growth inhibition after 24 hrs by sulforhodamine B assay; assay type: cell-based; conditions: FR2, 24 h

**Q.** What does the source list for `COC(=O)[C@@]1(C)C(=O)/C(=C/c2ccccn2)C[C@]2(C)[C@H]3CC=C4[C@@H]5[C@@H](C)[C@H](C)CC[C@]5(C)CC[C@@]4(C)[C@]3(C)CC[C@@H]12`?
**A.** pIC50 [1]: 5.14; pIC50 (T47D): 4.81; inhibition at 100 µM (A549 [2]): 100%; inhibition at 100 µM [3]: 100%; inhibition at 100 µM [4]: 100%; inhibition at 100 µM [5]: 95%; pIC50 (A549 [6]): 4.58; pIC50 [7]: 4.61; pIC50 [8]: 4.23

**Q.** What does the source list for `COC(=O)[C@@]1(C)C(=O)/C(=C/c2ccc3ccccc3n2)C[C@]2(C)[C@H]3CC=C4[C@@H]5[C@@H](C)[C@H](C)CC[C@]5(C)CC[C@@]4(C)[C@]3(C)CC[C@@H]12`?
**A.** inhibition at 100 µM (A549 [2]): 37%; inhibition at 100 µM [3]: 44%; inhibition at 100 µM [4]: 37%; inhibition at 100 µM [5]: 43%

**Q.** With `COC(=O)[C@@]1(C)C(=O)/C(=C/c2ccco2)C[C@]2(C)[C@H]3CC=C4[C@@H]5[C@@H](C)[C@H](C)CC[C@]5(C)CC[C@@]4(C)[C@]3(C)CC[C@@H]12` as the molecule, how does the inhibition at 100 µM (A549 [2]) read?
**A.** 48%

**Q.** What about the inhibition at 100 µM [3] of the same molecule?
**A.** 44%

**Q.** What about the inhibition at 100 µM [4] of the same molecule?
**A.** 18%

**Q.** What about the inhibition at 100 µM [5] of the same molecule?
**A.** 16%

**Q.** Which inhibition at 100 µM (A549 [2]) does the source give for `COC(=O)[C@@]1(C)C(=O)/C(=C/c2ccc(F)c(Br)c2)C[C@]2(C)[C@H]3CC=C4[C@@H]5[C@@H](C)[C@H](C)CC[C@]5(C)CC[C@@]4(C)[C@]3(C)CC[C@@H]12` here?
**A.** 47%

**Q.** What about the inhibition at 100 µM [3] of the same molecule?
**A.** 40%

**Q.** What about the inhibition at 100 µM [4] of the same molecule?
**A.** 27%

**Q.** What about the inhibition at 100 µM [5] of the same molecule?
**A.** 43%

**Q.** With `COC(=O)[C@@]1(C)C(=O)/C(=C/c2ccc(F)cc2F)C[C@]2(C)[C@H]3CC=C4[C@@H]5[C@@H](C)[C@H](C)CC[C@]5(C)CC[C@@]4(C)[C@]3(C)CC[C@@H]12` as the molecule, how does the inhibition at 100 µM (A549 [2]) read?
**A.** 33%

**Q.** And the inhibition at 100 µM [3]?
**A.** 20%

**Q.** And the inhibition at 100 µM [4]?
**A.** 32%

**Q.** What about the inhibition at 100 µM [5] of the same molecule?
**A.** 0%

**Q.** What does the source list for `COC(=O)[C@@]1(C)C(=O)CC[C@]2(C)[C@H]3CC=C4[C@@H]5[C@@H](C)[C@H](C)CC[C@]5(C)CC[C@@]4(C)[C@]3(C)CC[C@@H]12`?
**A.** inhibition at 100 µM (A549 [2]): 56%; inhibition at 100 µM [3]: 44%; inhibition at 100 µM [4]: 58%; inhibition at 100 µM [5]: 21%

**Q.** Which results are given for `COC(=O)[C@@]1(C)C(=O)/C(=C/c2cccc(Br)c2)C[C@]2(C)[C@H]3CC=C4[C@@H]5[C@@H](C)[C@H](C)CC[C@]5(C)CC[C@@]4(C)[C@]3(C)CC[C@@H]12`?
**A.** inhibition at 100 µM (A549 [2]): 14%; inhibition at 100 µM [3]: 6%; inhibition at 100 µM [4]: 8%; inhibition at 100 µM [5]: 15%

**Q.** What does the source list for `COC(=O)[C@@]1(C)C(=O)/C(=C/c2ccc(OC(F)(F)F)cc2)C[C@]2(C)[C@H]3CC=C4[C@@H]5[C@@H](C)[C@H](C)CC[C@]5(C)CC[C@@]4(C)[C@]3(C)CC[C@@H]12`?
**A.** inhibition at 100 µM (A549 [2]): 14%; inhibition at 100 µM [3]: 35%; inhibition at 100 µM [4]: 0%; inhibition at 100 µM [5]: 78%

**Q.** With `COC(=O)[C@@]1(C)C(=O)/C(=C/c2cc(C(F)(F)F)cc(C(F)(F)F)c2)C[C@]2(C)[C@H]3CC=C4[C@@H]5[C@@H](C)[C@H](C)CC[C@]5(C)CC[C@@]4(C)[C@]3(C)CC[C@@H]12` as the molecule, how does the inhibition at 100 µM (A549 [2]) read?
**A.** 5%

**Q.** And the inhibition at 100 µM [3]?
**A.** 7%

**Q.** What about the inhibition at 100 µM [4] of the same molecule?
**A.** 10%

**Q.** And the inhibition at 100 µM [5]?
**A.** 0%

**Q.** For `COC(=O)[C@@]1(C)C(=O)/C(=C/c2ccc([N+](=O)[O-])cc2)C[C@]2(C)[C@H]3CC=C4[C@@H]5[C@@H](C)[C@H](C)CC[C@]5(C)CC[C@@]4(C)[C@]3(C)CC[C@@H]12`, which inhibition at 100 µM (A549 [2]) is on record?
**A.** 47%

**Q.** And the inhibition at 100 µM [3]?
**A.** 52%

**Q.** And the inhibition at 100 µM [4]?
**A.** 30%

**Q.** What about the inhibition at 100 µM [5] of the same molecule?
**A.** 36%

**Q.** For `COC(=O)[C@@]1(C)C(=O)/C(=C/c2ccccc2Cl)C[C@]2(C)[C@H]3CC=C4[C@@H]5[C@@H](C)[C@H](C)CC[C@]5(C)CC[C@@]4(C)[C@]3(C)CC[C@@H]12`, which inhibition at 100 µM (A549 [2]) is on record?
**A.** 0%

**Q.** And the inhibition at 100 µM [3]?
**A.** 25%

**Q.** What about the inhibition at 100 µM [4] of the same molecule?
**A.** 0%

**Q.** What about the inhibition at 100 µM [5] of the same molecule?
**A.** 21%
